Experimental data gathered from unrelated publications.
Lines come from different studies, so protocols differ.
SIRT1: NAD-dependent protein deacetylase sirtuin-1 (SIRT1, Homo sapiens, UniProt Q96EB6)
SPHK2: Sphingosine kinase 2 (SPHK2, Homo sapiens, UniProt Q9NRA0)
Adra1b: Alpha-1B adrenergic receptor (Adra1b, Rattus norvegicus, UniProt P15823)
XDH: Xanthine dehydrogenase/oxidase (XDH, Bos taurus, UniProt P80457)
SLC7A5: Large neutral amino acids transporter small subunit 1 (SLC7A5, Homo sapiens, UniProt Q01650)

Structure (SMILES)	target	test	setting	inhibition
CCCCCCCCCCCCNC(=S)NCCCC[C@H](NC(=O)OCc1ccccc1)C(=O)N[C@@H](Cc1c[nH]c2ccccc12)C(=O)N[C@@H](CCCCNC(=N)N)C(N)=O	SIRT1	enzyme activity, inhibitor	1 µM	76%
O=C(CSc1nc2nccnc2c(=O)n1CCc1ccccc1)Nc1nccs1	SPHK2	enzyme activity, inhibitor	10 µM	0%
O=C(c1ccc(F)cc1)N(Cc1ccccc1)C1CCCCC1	Adra1b	cell-free assay	10 µM	4%
O=C(COc1ccc2cc(C(=O)Nc3ccccc3)ccc2c1)NCc1ccc(O)c(O)c1	Signal transducer and activator of transcription 5B, SH2 (STAT5B, Homo sapiens, UniProt P51692)	ligand displacement, FP	100 µM	-2%
O=C1C=C(c2ccc(O)c(O)c2)CO1	XDH	enzyme activity, inhibitor, absorbance	200 µg/mL	50%
CCOCCOCCOCCNC(=S)NCCCC[C@H](NS(C)(=O)=O)C(=O)N[C@H](C)C(=O)N[C@@H](CCCNC(=N)N)C(N)=O	SIRT1	enzyme activity, inhibitor	100 µM	16%
CCCCCC1CC(=O)c2cc(F)cc(F)c2O1 (stereo not drawn)	SIRT1	enzyme activity, inhibitor, fluorescence	200 µM	0.4%
O=C(NC1CCC1)[C@H](Cc1c[nH]c2ccccc12)NC(=O)[C@H](CCCCNC(=S)NCCc1nnn[nH]1)NS(=O)(=O)c1cccc(F)c1	SIRT1	enzyme activity, inhibitor	1 µM	7%
CCCCCC1CC(O)c2cc(Cl)cc(Br)c2O1 (stereo not drawn)	SIRT1	enzyme activity, inhibitor, fluorescence	200 µM	-5.5%
O=C(O)c1ccc(O)cc1	XDH	enzyme activity, inhibitor, absorbance	200 µg/mL	17.9%
CC(C)(C)c1ccc(CCc2ccc(-c3noc([C@@H]4CCCN4C(=N)N)n3)cc2C(F)(F)F)cc1	SPHK2	enzyme activity, inhibitor, radiometric	0.3 µM	71%
Cc1ccc(S(=O)(=O)n2cc(CCC3CC(=O)c4cc(Cl)cc(Br)c4O3)c3ccccc32)cc1 (stereo not drawn)	SIRT1	enzyme activity, inhibitor, fluorescence	200 µM	23%
CC(C)CCn1c(SCC(=O)Nc2ccccc2C(F)(F)F)nc2nccnc2c1=O	SPHK2	enzyme activity, inhibitor	10 µM	< 20%
OCCc1ccc(O)cc1	XDH	enzyme activity, inhibitor, absorbance	200 µg/mL	21.2%
CCCCCCCCCCCCCC(=O)NCCCC[C@H](NS(C)(=O)=O)C(=O)N[C@H](C)C(=O)N[C@@H](CCCNC(=N)N)C(N)=O	SIRT1	enzyme activity, inhibitor	10 µM	23%
CCCCNC(=S)NCCCC[C@H](NS(=O)(=O)c1cccc(F)c1)C(=O)N[C@@H](Cc1c[nH]c2ccccc12)C(=O)NC1CCC1	SIRT1	enzyme activity, inhibitor	1 µM	> 95%
CN(C)C1CCN(CC#Cc2nn(C3CCCC3)c3nc(NCc4ccccc4)ncc23)C1 (stereo not drawn)	Protein kinase C theta type (PRKCQ, Homo sapiens, UniProt Q04759)	enzyme activity, inhibitor, FRET	10 µM	13%
[H]/N=C(\N)N1CCC[C@H]1c1nc(-c2ccc(OCC=Cc3ccc(F)cc3)c(C(F)(F)F)c2)no1	SPHK2	enzyme activity, inhibitor, radiometric	0.3 µM	57%
N[C@@H](Cc1cccc(OC(=O)c2ccccc2)c1)C(=O)O	SLC7A5	transporter uptake, inhibitor, radiometric	200 µM	100%
O=Cc1ccc(O)cc1	XDH	enzyme activity, inhibitor, absorbance	200 µg/mL	6.5%
CCCCCCCCCCCCNC(=O)NCCCC[C@H](NS(C)(=O)=O)C(=O)N[C@H](C)C(=O)N[C@@H](CCCNC(=N)N)C(N)=O	SIRT1	enzyme activity, inhibitor	10 µM	38%
N=C(N)N1CCC[C@H]1c1nc(-c2ccc(CCC3CCCCC3)c(C(F)(F)F)c2)no1	SPHK2	enzyme activity, inhibitor, radiometric	0.3 µM	71%
CCCCCC1CC(=O)c2cc(Cl)cc(Br)c2O1 (stereo not drawn)	SIRT1	enzyme activity, inhibitor, fluorescence	200 µM	6.2%
N[C@@H](CCCCNC(=O)c1ccccc1)C(=O)O	SLC7A5	transporter uptake, inhibitor, radiometric	200 µM	38%

Structure (SMILES)	target	test	setting	inhibition
CC(C)C1CC(=O)c2cc(Cl)cc(Br)c2O1 (stereo not drawn)	SIRT1	enzyme activity, inhibitor, fluorescence	200 µM	2.8%
CCc1ccc(CCc2ccc(-c3noc([C@@H]4CCCN4C(=N)N)n3)cc2C(F)(F)F)cc1	SPHK2	enzyme activity, inhibitor, radiometric	0.3 µM	63%
N[C@@H](CO)C(=O)O	SLC7A5	transporter uptake, inhibitor, radiometric	200 µM	-1%
CCCCCC1CC(=O)c2cc(Br)cc(Br)c2O1 (stereo not drawn)	SIRT1	enzyme activity, inhibitor, fluorescence	200 µM	0.6%
CCCCCCCCCCCCNC(=S)NCCCC[C@H](NC(=O)OCc1ccccc1)C(=O)N[C@@H](CCCCN)C(=O)N[C@@H](CCCNC(=N)N)C(N)=O	SIRT1	enzyme activity, inhibitor	1 µM	25%
CCCC=CCOc1ccc(-c2noc([C@@H]3CCCN3C(=N)N)n2)cc1C(F)(F)F	SPHK2	enzyme activity, inhibitor, radiometric	0.3 µM	28%
O=C(O)c1ccc(O)c(O)c1	XDH	enzyme activity, inhibitor, absorbance	100 µg/mL	9.5%
O=c1cc(-c2ccccc2)oc2c(Br)cc(Cl)cc12	SIRT1	enzyme activity, inhibitor, fluorescence	200 µM	3.1%
NC(CCNC(=O)c1ccccc1)C(=O)O (stereo not drawn)	SLC7A5	transporter uptake, inhibitor, radiometric	200 µM	8.6%
[H]/N=C(\N)N1CCC[C@H]1c1nc(-c2ccc(OCC=Cc3ccc(C(F)(F)F)cc3)c(C(F)(F)F)c2)no1	SPHK2	enzyme activity, inhibitor, radiometric	0.3 µM	75%
NC(COC(=O)c1ccccc1)C(=O)O (stereo not drawn)	SLC7A5	transporter uptake, inhibitor, radiometric	200 µM	16%
[H]/N=C(\N)N1CCC[C@H]1c1nc(-c2ccc(OCC=CCCCC)c(C(F)(F)F)c2)no1	SPHK2	enzyme activity, inhibitor, radiometric	0.3 µM	48%
CCCCCCCCCCCCNC(=S)NCCCC[C@H](NC(=O)OCc1ccccc1)C(=O)N[C@@H](Cc1c[nH]c2ccccc12)C(=O)N[C@@H](CCCCN)C(N)=O	SIRT1	enzyme activity, inhibitor	10 µM	71%
O=C(NC1CCC1)[C@H](Cc1c[nH]c2ccccc12)NC(=O)[C@H](CCCCNC(=S)NCCn1nn[nH]c1=O)NS(=O)(=O)c1cccc(F)c1	SIRT1	enzyme activity, inhibitor	10 µM	17%
CNC(=O)c1cc(Oc2ccc(NC(=O)Nc3ccc(Cl)c(C(F)(F)F)c3)cc2)ccn1	Platelet-derived growth factor receptor alpha (PDGFRA, Homo sapiens, UniProt P16234)	enzyme activity, inhibitor	10 µM	95%
O=C(CSc1nc2nccnc2c(=O)n1CCc1ccccc1)Nc1ccccc1	SPHK2	enzyme activity, inhibitor	10 µM	< 20%
[H]/N=C(\N)N1CCC[C@H]1c1nc(-c2ccc(OCCC=Cc3ccc(C(F)(F)F)cc3)c(C(F)(F)F)c2)no1	SPHK2	enzyme activity, inhibitor, radiometric	0.3 µM	68%
CCCC(=S)NCCCC[C@H](NS(C)(=O)=O)C(=O)N[C@H](C)C(=O)N[C@@H](CCCNC(=N)N)C(N)=O	SIRT1	enzyme activity, inhibitor	10 µM	14%
O=C(CO)c1ccc(O)c(O)c1	XDH	enzyme activity, inhibitor, absorbance	100 µg/mL	20%
CCCCCC1CC(=O)c2cc(Cl)ccc2O1 (stereo not drawn)	SIRT1	enzyme activity, inhibitor, fluorescence	200 µM	2.7%
OCCc1ccc(O)c(O)c1	XDH	enzyme activity, inhibitor, absorbance	200 µg/mL	12.5%
O=C(Nc1ccc(S(=O)(=O)N2CCC(Cl)CC2)cc1)c1ccc([N+](=O)[O-])o1	Adra1b	ligand displacement, radioligand	10 µM	13%
O=Cc1c[nH]c2ccccc12	XDH	enzyme activity, inhibitor, absorbance	100 µg/mL	8.1%
CCCCCCCCCCCCNC(=S)NCCCC[C@H](NC(=O)OCc1ccccc1)C(=O)N[C@@H](Cc1c[nH]c2ccccc12)C(=O)N[C@@H](CCNC(=N)N)C(N)=O	SIRT1	enzyme activity, inhibitor	1 µM	30%
